Source: PubChem (several laboratories)
RanGTP-Impb inh – inhibitors of RanGTP-importin-beta interaction, primary screen, biochemical, FRET, CFP-Ran, YFP-importin-beta, homogeneous | actives 1.1% (n = 300,000) | AID 2216, 2009 | cell-free CFP-Ran/YFP-importin-beta FRET ratio | Ran GTPase (GTP-bound) - importin-beta complex | inhibition, % (concentration not given with the values);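 active means more than half of the replicate wells show a fall in the fluorescence ratio signal beyond about 16%, limit read from the data, passing the limit was not always enough; inconclusive means exactly half of the replicate wells pass the set limit; inactive means fewer than half of replicates pass the limit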;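 further: 0% = DMSO wells and 100% = Ran loaded with GDP instead of GTP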
Hck Nef HTS – inhibitors of Nef-activated human Hck kinase, primary screen, biochemical, Z-Lyte FRET, 384-well, Hck-YEEI. Tyrosine-protein kinase HCK (Homo sapiens), P08631. Recombinant Hck-YEEI plus Nef, Z-Lyte FRET kinase assay. inhibition, % at 20 µM. actives 0.68% (n = 220,000);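 active means Hck-Nef kinase inhibition above about 50%, limit read from the data; inactive means inhibition below that limit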;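 further: 0% = DMSO with Hck plus Nef and 100% = Hck alone without Nef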
Runt-CBFb FRET – inhibitors of RUNX1 Runt–CBFb binding, primary screen, biochemical, FRET, Cerulean-Runt, Venus-CBFb, uHTS; Cerulean-Runt/Venus-CBFb FRET ratio 530/480, 1 h; inhibition, % at 20 µM; actives 0.46% (n = 220,000); AID 1496, 2009;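 active means inhibition over about 50% at 20 µM in the single-dose screen, limit read from the data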;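 further: 0% = DMSO wells and 100% = excess unlabeled CBFb competitor control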
Target sequence (Q01196 whole entry, looked up): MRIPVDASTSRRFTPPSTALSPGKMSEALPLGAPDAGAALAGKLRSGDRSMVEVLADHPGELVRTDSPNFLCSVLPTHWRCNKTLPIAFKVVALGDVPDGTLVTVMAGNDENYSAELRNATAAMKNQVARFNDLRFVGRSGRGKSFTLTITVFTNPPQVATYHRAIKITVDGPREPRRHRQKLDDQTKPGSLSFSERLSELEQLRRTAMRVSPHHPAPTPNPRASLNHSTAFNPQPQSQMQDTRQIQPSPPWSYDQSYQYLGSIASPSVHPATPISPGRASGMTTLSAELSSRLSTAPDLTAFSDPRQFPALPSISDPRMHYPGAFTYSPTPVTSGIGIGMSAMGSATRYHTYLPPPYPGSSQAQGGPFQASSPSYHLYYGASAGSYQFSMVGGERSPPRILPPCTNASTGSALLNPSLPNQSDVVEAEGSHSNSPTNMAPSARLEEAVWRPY
Target sequence (Q13951 whole entry, looked up): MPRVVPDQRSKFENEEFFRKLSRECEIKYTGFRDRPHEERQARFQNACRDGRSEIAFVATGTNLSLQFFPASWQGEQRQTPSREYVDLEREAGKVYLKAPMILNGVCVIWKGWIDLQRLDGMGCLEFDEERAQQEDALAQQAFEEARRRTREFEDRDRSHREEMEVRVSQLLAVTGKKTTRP
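Buffer or medium: Tris pH 7.5 buffer with BSA. Assay system: Cerulean-labeled Runt domain protein. Amount: each fluorescent fusion protein 100 nM. Read-out basis: loss of energy transfer signal. Incubation: 1 h compound exposure, room temperature. Probe or stimulus: Venus-CBFb binding partner, 100 nM. Detection: FRET, excitation 422 nm, emission at 530 and 480 nm.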
p97 ATPase inh – inhibitors of human p97 ATPase, primary screen, biochemical. Transitional endoplasmic reticulum ATPase (Homo sapiens), P55072. recombinant p97 ATPase, Kinase-Glo ATP luminescence, 3 h. inhibition, % at 8 µM. actives 0.42% (n = 220,000). AID 1481, 2009; in the data active means inhibition above about 15%;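 further: 0% = DMSO vehicle and 100% = wells lacking enzyme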
Tb hexokinase – Trypanosoma brucei hexokinase 1 inhibitors, primary screen, biochemical, G6PDH-coupled NADH absorbance, MLSCN library | recombinant TbHK1, G6PDH-coupled NADH A340 | inhibition, % at 10 µM | AID 1430, 2008 | hexokinase 1 [Trypanosoma brucei] | actives 0.11% (n = 220,000);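 active means inhibition of 50% or more in the single-dose primary screen; inactive means inhibition below 50%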
Runt-SMMHC FRET – inhibitors of RUNX1 Runt–CBFb-SMMHC binding, primary screen, biochemical, FRET, Cerulean-Runt, Venus-CBFb-SMMHC, uHTS; Runt-related transcription factor 1 (Homo sapiens) + Core-binding factor subunit beta …; Cerulean-Runt/Venus-CBFb-SMMHC FRET ratio 530/480, 1 h; inhibition, % at 20 µM; actives 0.74% (n = 220,000); AID 1434, 2008;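 active means mean inhibition across duplicate retests at 20 µM reaching about 50%, limit read from the data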;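 further: 0% = DMSO wells and 100% = wells with excess untagged CBFb-SMMHC; inhibitors lower the FRET ratio by blocking Runt binding to CBFb-SMMHC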
YIC counter – YIC intramolecular FRET probe signal interference, dose response, counter-screen for RanGTP-importin-beta inhibitor project, biochemical, fluorescence FRET. shares compounds with RanGTP-Impb inh. Purified YIC probe, intramolecular FRET ratio YFP/CFP. IC50, µM. actives 40% (n = 1,000);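 active means fitted half-maximal inhibitory concentration no more than tenfold above the top dose tested; inconclusive means flat fit with 30 to 70% activity, or poor fit; inactive means half-maximal concentration beyond tenfold above the top dose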
Numbers without * were called inactive; ? = inconclusive; / = no result shown. Only some compounds are listed: those with a hit (about 2.1% of all), similar ones and a draw of the others.

SMILES | RanGTP-Impb inh | Hck Nef HTS | Runt-CBFb FRET | p97 ATPase inh | Tb hexokinase | Runt-SMMHC FRET | YIC counter
CCn1c(/C=C/c2c[nH]c3ccccc23)nc2ccccc2c1=O | 12 | 9 | -3 | -1 | -2 | 0 | /
CC(=O)c1cc(Cl)ccc1OCc1cccc(S(=O)(=O)N2CCOCC2)c1 | 1 | / | / | / | / | / | /
Cc1cccc(N2CCN(C(=O)C3COc4ccccc4O3)CC2)c1C (stereo unspecified) | 26* | 1 | 1 | -1 | -8 | -4 | >50
N#CC1(NC(=O)COC(=O)/C=C/c2ccc3ccccc3n2)CCCCC1 | -6 | / | / | / | / | / | /
N#CC1=C(N)OC2=C(CCc3ccccc32)C1c1ccccc1 (stereo unspecified) | 18* | 3 | 35 | -4 | 8 | 38 | >50
COC(=O)Cc1c(C)c2ccc(O)c(CNCc3ccc(OC)c(OC)c3)c2oc1=O | 33* | / | / | / | / | / | 7.3*
CCCOC(=O)CSC1=C(C#N)C(c2ccccc2OC)C(C#N)C(=O)N1 (stereo unspecified) | 26* | 9 | 3 | 1 | -7 | 1 | >50
CC1CCN(c2c([N+](=O)[O-])c(=O)oc3ccccc23)CC1 | -1 | 7 | 0 | 5 | -18 | -2 | /
CC(=O)N(c1ccc(Cl)cc1)c1c[nH]c2ccccc12 | 26* | 0 | -1 | 3 | 8 | 1 | >50
COc1ccccc1N=C(C)C1=C(O)CC(c2ccccc2)CC1=O (stereo unspecified) | 20* | -6 | -2 | 2 | -5 | -1 | >50
Cc1ccc2nc(NCCNC(=O)c3ccccc3)c(C#N)cc2c1 | 49* | / | / | / | / | / | 4.7*
CCOC(=O)/C(=N\Nc1ccc(C(C)=O)cc1)c1csc(Nc2ccccc2)n1 | 18* | -1 | -121 | 0 | -21 | -193 | >50
CCn1cc(C(=O)N[C@@H](C)C(=O)OC)c(=O)c2cc3c(cc21)OCO3 | 5 | / | / | / | / | / | /
O=C(Cc1ccc2c(c1)OCCO2)N1CCN(c2ccccc2)CC1 | 1 | 16 | 0 | 5 | -5 | 3 | /
CCOC(=O)c1cnc(-n2nc(C)cc2C)nc1Nc1ccc(C)cc1 | 1 | 2 | 3 | 4 | -11 | -4 | /
O=C(CN1C(=O)S/C(=C\c2ccc(F)cc2)C1=O)Nc1cccc(S(=O)(=O)NCc2ccco2)c1 | 3 | 1 | 0 | -4 | 1 | -3 | /
Cc1ccccc1OCCCC(=O)Nc1ccccc1C(F)(F)F | 1 | 1 | -1 | 2 | -1 | -2 | /
Cc1ccc(N2CC(=O)N(NC(=O)c3sc4nc(C)cc(C)c4c3N)CC2=O)cc1 | 20* | 21 | 6 | 5 | -17 | 8 | >50
CCOC(=O)C1Cc2c([nH]c3ccccc23)CN1 (stereo unspecified) | -3 | -1 | -6 | 1 | 6 | 0 | /
Cc1ccc(C(=O)NCCSc2ccc(Cl)cc2)cc1S(=O)(=O)Nc1ccccc1 | 0 | -3 | / | 4 | 5 | -10 | /
COc1ccc(-c2oc3ncn(CCN4CCOCC4)c(=N)c3c2-c2ccc(OC)cc2)cc1 | 0 | 20 | -2 | 11 | -39 | 2 | /
Cc1c(CCC(=O)NCCCN2CCCC2=O)c(=O)oc2c(C)c(O)ccc12 | 33* | / | / | / | / | / | 16*
O=C(Cn1nc(Cl)nc1Cl)c1cc2ccccc2oc1=O | 10 | 2 | 2 | 3 | -1 | 7 | /
Cc1ccc(Cn2ccc(NC(=O)c3noc4c3CCc3ccccc3-4)n2)cc1 | 33* | -3 | 2 | 2 | -21 | -6 | >50
O=C(NCc1n[nH]c(=S)n1-c1ccc(Br)cc1)c1ccc(S(=O)(=O)N2CCCCC2)cc1 | 9 | / | / | / | / | / | /
SMILES | RanGTP-Impb inh | Hck Nef HTS | Runt-CBFb FRET | p97 ATPase inh | Tb hexokinase | Runt-SMMHC FRET | YIC counter
CCc1ccc(C(=O)c2cc3ccc(O)cc3oc2=O)cc1 | 45* | / | / | / | / | / | 11*
Oc1ccc(/C=C/c2cnccn2)cc1 | 1 | -65 | 0 | 1 | -57 | -7 | /
COc1cc(NC(=O)c2cc(-c3cccs3)on2)cc(OC)c1OC | 28* | 0 | -2 | 1 | -3 | -3 | >50
O=C(c1ccccc1SCc1ccccc1)N1CCCCCC1 | -3 | 6 | -2 | -1 | -1 | 0 | /
O=C(COC(=O)c1ccccc1SCC(=O)N1CCCC1)Nc1ccccc1C(F)(F)F | 3 | / | / | / | / | / | /
CCN(CC)Cc1cc(CC(C(N)=O)C(N)=O)ccc1OC | 0 | 2 | -1 | 4 | 33 | 1 | /
COC(=O)CCC(=O)OC1(C)C(=O)C=C2C=C(C3CC3)N(Cc3ccc(OC)cc3)C=C2C1=O (stereo unspecified) | 20* | 16 | 17 | / | -40 | 21 | 20*
CN1CCCN(C(=O)Cc2c(Cl)cccc2Cl)c2nc3ccccc3nc21 | 22* | 8 | 48 | -6 | -1 | 54* | 28*
C=CCN1C=CC(=CC=C(C#N)C#N)C=C1 | 21* | -4 | -26 | -2 | 1 | -50 | 17*
CC1CC(C)CN(c2cc(=O)n(Cc3ccc(F)cc3)c(=O)[nH]2)C1 (stereo unspecified) | 60* | 0 | 0 | -5 | -6 | -2 | >50
O=C(COC(=O)CSCC(=O)N1CCCCC1)Nc1ccc(Cl)cc1 | 28* | 2 | -2 | 6 | 32 | 4 | >50
CCOCCCNC(=S)NCCCNc1nc2c(C)c(C)ccc2cc1C#N | / | 35 | 10 | 0 | 0 | 38 | /
Cc1ccccc1-n1cnc2cc(NCc3cccs3)ccc21 | 22* | 1 | 0 | 2 | -4 | 6 | >50
NC(=O)c1ccc(NC(=O)COC(=O)c2cccc(Oc3ccccc3)c2)cc1 | 4 | 1 | 4 | -1 | -1 | -2 | /
CC1=CC(=C(C#N)C#N)C=C(C)N1CCC(C)C | 2 | -16 | 0 | 0 | -40 | 0 | /
N#C/C(=C\c1ccc(N2CCOCC2)o1)C(=O)NC1CCCCC1 | 31* | -2 | 4 | 3 | -9 | 10 | 3.9*
O=S(=O)(Nc1nc2ccccc2nc1-[n+]1cccc(N=C([O-])c2ccccc2Cl)c1)c1ccccc1 | 24* | 11 | 48 | -1 | -14 | 75* | 6.7*
CCOc1cc(/C=C\c2nc(O)c([N+](=O)[O-])c(=O)[nH]2)ccc1OC(C)C | 7 | / | / | / | / | / | /
O=C(O)c1ccc(Nc2ncnc3ccccc23)cc1 | 0 | / | / | / | / | / | /
CSc1cccc(NC(=O)C2CCN(S(=O)(=O)c3cnc[nH]3)CC2)c1 | 0 | / | / | / | / | / | /
